Results on three compounds are retold here after paper PMC3793015 (Journal of agricultural and food chemistry, 2013).

One data set deals with HepG2 cells. Description: Cellular uptake and metabolism of α-MG. The settings on record: 24 h after addition of α-MG, control cultures; nd: not detected. The class given is in vitro ADME, human. Put shortly:
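HepG2 monolayers, 2 days post-confluence, received 9.0 μM compound as a DMSO stock added to 10% FBS medium for 24 h. Activated cultures had 10 ng/mL TNF-α for 4 h and a PBS wash first. Medium and cells were collected separately, extracted and analysed by RP-HPLC for free and glucuronidated/sulfated xanthones. Quantification used retention time, UV spectrum and five-point standard curves, as % of initial amount; mean ± SD, n ≥ 5.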

A further data set concerns Caco-2 cells. The experiment in a line: Cellular uptake, metabolism and transport of α-MG on Transwell inserts. The class given is in vitro ADME, human. The settings on record: 24 h after addition of α-MG, control cultures; nd: not detected. Put shortly: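 Caco-2 cells were differentiated 21–25 days post-confluence on Transwell inserts. Compound (12 μM) in Tween 40 micelles was added apically for 24 h. Activated cultures had 5 ng/mL IL-1β for 4 h, then a PBS wash. Apical medium, basolateral medium and cell monolayer were collected separately and analysed by RP-HPLC for free and conjugated xanthones. Amounts are % of initial compound; mean ± SD, n ≥ 5.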

In data set [1] the test system is LPS-induced production of NO in RAW 264.7 cells. Description: LPS-induced production of NO. It is filed as cell-based, murine. To be noted: Mus musculus, RAW264.7, read-out: inhibition of LPS-induced production of NO. Put shortly: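 RAW 264.7 cells, 2 days post-confluence, were pretreated 2 h with compound (DMSO stock into 10% FBS medium). They were then stimulated 16 h with 5 ng/mL E. coli O111:B4 LPS. NO production was estimated as medium nitrite by the Griess reaction.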

A further data set has as its system THP-1 cells. Description: Cellular uptake and metabolism of α-MG. The class given is in vitro ADME, human. To be noted: 24 h after addition of α-MG, control cultures; nd: not detected. Summed up: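 THP-1 monocytes were differentiated with 100 nM PMA for 48 h, then exposed 24 h to 5.2 μM compound (DMSO stock into 10% FBS medium). Activated cultures were pre-exposed to 5 ng/mL LPS for 4 h and washed with PBS. Spent medium and cells were collected separately, extracted and analysed by RP-HPLC for free and glucuronidated/sulfated xanthones. Amounts are % of initial compound; mean ± SD, n ≥ 5.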

On to `COc1c(O)cc2oc3cc4c(c(O)c3c(=O)c2c1CC=C(C)C)C=CC(C)(C)O4` [9-hydroxycalabaxanthone], for which the “intracellular xanthone, HepG2” value in the data set with HepG2 cells is recorded as 44 ± 5 pmol/dish. Further, in the data set on Caco-2 cells, the “intracellular xanthone, Caco-2” value is 100 ± 17 pmol/dish. As to `COC(=O)[C@@H](N)CCCNC(N)=N[N+](=O)[O-]` [L-NAME, reference compound], the inhibition at 200 µM in data set [1] is 30%. For the compound `COc1c(O)cc2oc3cc(O)c(CC=C(C)C)c(O)c3c(=O)c2c1CCC(C)(C)O` [garcinone D], the “intracellular xanthone, THP-1” value in the data set on THP-1 cells came to 66 ± 2 pmol/dish.

As a reminder, the inhibition is the share of the control response that was lost under treatment.
